# Assay results of several laboratories.
# Each line is one published result; the experiments were not run side by side.
# EIF2AK4 S808G C-terminal kinase domain: eIF-2-alpha kinase GCN2, C-terminal kinase domain (EIF2AK4, Homo sapiens, UniProt Q9P2K8, S808G)
# EIF2AK4 S808G: eIF-2-alpha kinase GCN2 (EIF2AK4, Homo sapiens, UniProt Q9P2K8, S808G)
SMILES,target,effect on,technique,concentration,remaining binding [%]
O=C(c1ccc(Nc2nccc(-c3cc4ccccc4s3)n2)cc1)N1CCC(N2CCCC2)CC1,EIF2AK4 S808G C-terminal kinase domain,binding,competition with immobilised ligand,1 µM,5.2
CCCCN(CCCC)C(=O)CN1C[C@@H](c2cc(OC)c3c(c2)OCO3)[C@H](C(=O)O)[C@H]1CC(C)(C)CCC,EIF2AK4 S808G C-terminal kinase domain,cell-free assay,competition with immobilised ligand,1 µM,100
COc1cnc(Nc2cccc(S(N)(=O)=O)c2)nc1N1CCN(c2ccccc2)C(=O)C1,EIF2AK4 S808G C-terminal kinase domain,binding,competition with immobilised ligand,1 µM,90
O=S(=O)(NC1CCC(c2cc(F)ccc2F)(S(=O)(=O)c2ccc(Cl)cc2)CC1)C(F)(F)F (centres unmarked),EIF2AK4 S808G C-terminal kinase domain,cell-free assay,competition with immobilised ligand,1 µM,100
Nc1ncc2c(n1)-c1c([nH]c3ccc(C#CC4CC4)cc13)CCCC2,EIF2AK4 S808G C-terminal kinase domain,binding,competition with immobilised ligand,1 µM,89
CCCOc1ccc([C@@H]2[C@@H](C(=O)O)[C@H](c3ccc4c(c3)OCO4)CN2CC(=O)Nc2c(CC)cccc2CC)cc1,EIF2AK4 S808G C-terminal kinase domain,cell-free assay,competition with immobilised ligand,1 µM,100
C=CC(=O)N1CCC(C(=O)NCC(=O)N2CCN(c3nc(-c4cnc(N)nc4C(F)F)nc(N4CCOCC4)n3)CC2)CC1,EIF2AK4 S808G C-terminal kinase domain,binding,competition with immobilised ligand,1 µM,100
O=C(NCCCN1CCOCC1)c1ccc(Nc2ncc(Cl)c(-c3ccc(Cl)s3)n2)cc1,EIF2AK4 S808G C-terminal kinase domain,binding,competition with immobilised ligand,1 µM,0.35
N[C@@H]1CCN(c2nccc(-c3cnn4ncccc34)n2)C1,EIF2AK4 S808G,binding,,1 µM,100
CN1CCN(c2ccc(Nc3nccc(-c4cccc([N+](=O)[O-])c4)n3)cc2C(F)(F)F)CC1,EIF2AK4 S808G,binding,,10 µM,0.2
O=C(NS(=O)(=O)c1ccc(NCC2CCOCC2)c([N+](=O)[O-])c1)c1ccc(N2CCN(Cc3ccc(C(F)(F)F)cc3-c3ccc(Cl)cc3)CC2)cc1Oc1cnc2[nH]ccc2c1,EIF2AK4 S808G C-terminal kinase domain,cell-free assay,competition with immobilised ligand,1 µM,85
c1cncc(-c2cccc(Nc3nccc(NC4CCCCC4)n3)c2)c1,EIF2AK4 S808G C-terminal kinase domain,binding,competition with immobilised ligand,10 µM,100
O=C(NCCCN1CCOCC1)c1ccc(Nc2nccc(-c3cc4ccccc4s3)n2)cc1,EIF2AK4 S808G C-terminal kinase domain,binding,competition with immobilised ligand,1 µM,15
F[C@@H]1CCN(c2nccc(-c3cnn4ncccc34)n2)C1,EIF2AK4 S808G,binding,,1 µM,63
CC(=O)N1CCC(c2ccc(C(=O)NC3=NCCN3)cc2C(F)(F)F)CC1,EIF2AK4 S808G C-terminal kinase domain,cell-free assay,competition with immobilised ligand,1 µM,52
CN(C)c1nccc(-c2cnc3ncccn23)n1,EIF2AK4 S808G,binding,,1 µM,99
FC(F)(F)Oc1cccc(-c2cnc3ccc(-c4ccncc4)nn23)c1,EIF2AK4 S808G,binding,competition with immobilised ligand,5 µM,35
C[C@@H]1CCN(c2nccc(-c3cnn4ncccc34)n2)C1,EIF2AK4 S808G,binding,,1 µM,78
O=C(NCC1CCOCC1)c1n[nH]cc1NC(=O)c1c(F)cccc1F,EIF2AK4 S808G C-terminal kinase domain,binding,competition with immobilised ligand,1 µM,100
O=C(NCc1ncc(C(F)(F)F)cc1Cl)c1ccc2c(c1)C1(CCS(=O)(=O)CC1)[C@@H](C1CC1)N2S(=O)(=O)c1ccc(F)cc1,EIF2AK4 S808G C-terminal kinase domain,cell-free assay,competition with immobilised ligand,1 µM,100
CN(C)c1ncc(F)c(-c2cnn3ncccc23)n1,EIF2AK4 S808G,binding,,1 µM,100
C[C@H](NC(=O)c1cnc2n1[C@](C)(Cc1ccc(C#N)cc1)C(=O)N2c1cc(Cl)c(F)c(Cl)c1)C(=O)NC1(c2ccccn2)CC1,EIF2AK4 S808G C-terminal kinase domain,cell-free assay,competition with immobilised ligand,1 µM,100
CN(c1nccc(-c2cnn3ncccc23)n1)C1CC1,EIF2AK4 S808G,binding,,1 µM,69
